The values that follow come from ChEMBL document CHEMBL1938301, “Cyclohexane 1,3-diones and their inhibition of mutant SOD1-dependent protein aggregation and toxicity in PC12 cells” (Bioorg Med Chem, 2012).

The structures appear in SMILES notation. Bounds are passed on as bounds.

Assay [1] in a line: Inhibition of SOD1 G93A mutant protein aggregation-mediated cytotoxicity in rat PC12 cells expressing yellow fluorescent protein assessed as increase in cell viability. The class given is cell-based. The settings on record: PC-12.
Assay [2] deals with PC-12. Put plainly: Inhibition of SOD1 G93A mutant protein aggregation-mediated cytotoxicity in rat PC12 cells expressing yellow fluorescent protein assessed as increase in cell viability relative to radicicol. The format is cell-based. Also noted: concentration or dose not given beside the values. The essentials: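 PC12 cells expressing G93A SOD1-YFP; MG132 proteasome inhibition induces cytotoxic mutant SOD1 aggregates. Cell survival measured as protection read-out; efficacy expressed relative to radicicol positive control.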

Consider `O=C1CC(=O)CC(c2ccc(Cl)cc2Cl)C1`, for which the EC50 in assay [1] is 4570 nM. Further, the Efficacy in assay [2] was determined as 100%.

Take `Cc1cc(C)c(C2CC(=O)CC(=O)C2)c(C)c1`: the EC50 in assay [1] was over 32000 nM. Moreover, in assay [2], the Efficacy worked out at 100%.

Turning to `O=C1CC(=O)CC(c2cccc(-c3cc(F)cc(F)c3)c2)C1`, the concentration for a half-maximal effect (EC50) in assay [1] came to 1240 nM. The Efficacy in assay [2] is 100%.

Take `CCn1c2ccccc2c2cc(C3CC(=O)CC(=O)C3)ccc21`: the EC50 in assay [1] stood at 3090 nM. In addition, in assay [2], the Efficacy was found to be 100%.

In the case of `O=C1CC(=O)CC([C@@H]2C[C@H]2c2cc(C(F)(F)F)cc(C(F)(F)F)c2)C1` (racemic), the EC50 in assay [1] was found to be 700 nM. Moreover, the Efficacy in assay [2] is 100%.

Consider `Cc1cccc(C2CC(=O)CC(=O)C2)c1`, for which, in assay [1], the EC50 worked out at 4810 nM. Moreover, the Efficacy in assay [2] came out at 100%.

Turning to `O=C1CC(=O)CC(c2cccc(Br)c2)C1`, the EC50 in assay [1] worked out at 28700 nM. Besides, the Efficacy in assay [2] was determined as 100%.

`CCCCCc1ccc(C2CC(=O)CC(=O)C2)cc1`: the EC50 in assay [1] was determined as 2010 nM. For the same molecule, the Efficacy in assay [2] came to 100%.

Consider `O=C1CC(=O)CC(c2ccc(Oc3cccc(Cl)c3)cc2)C1`, for which the EC50 in assay [1] was found to be 3600 nM. For the same molecule, the Efficacy in assay [2] was determined as 100%.

`Cc1cc(C)cc(C2CC(=O)CC(=O)C2)c1`: the concentration for a half-maximal effect (EC50) in assay [1] worked out at 2400 nM. For the same molecule, in assay [2], the Efficacy was 100%.

In the case of `O=C1CC(=O)CC(c2c(Cl)cc(Cl)cc2Cl)C1`, in assay [1], the EC50 stood at 7010 nM. Further, in assay [2], the Efficacy came out at 100%.

`O=C1CC(=O)CC(c2ccc(-c3cccc(Cl)c3)o2)C1`: the EC50 in assay [1] was determined as 2710 nM. Further, in assay [2], the Efficacy was 100%.

`O=C1CC(=O)CC(COc2ccccc2)C1`: the EC50 in assay [1] is over 32000 nM. The Efficacy in assay [2] was 100%.

Take `O=C1CC(=O)CC(c2ccc(Oc3ccc(F)cc3)cc2)C1`: the EC50 in assay [1] amounted to 2370 nM. Also, the Efficacy in assay [2] is 100%.

Consider `Cc1cc(C)cc(CC2CC(=O)CC(=O)C2)c1`, for which, in assay [1], the EC50 was 900 nM. The Efficacy in assay [2] came out at 100%.

As to `O=C1CC(=O)CC(c2cccc(Oc3cc(Cl)cc(Cl)c3)c2)C1`, in assay [1], the EC50 was determined as 6660 nM. Also, the Efficacy in assay [2] came out at 100%.

For `CCCc1ccc(C2CC(=O)CC(=O)C2)cc1`, the EC50 in assay [1] was found to be 2220 nM. In addition, the Efficacy in assay [2] came out at 100%.

Take `O=C1CC(=O)CC(c2cccc(OC(F)(F)F)c2)C1`: the EC50 in assay [1] was found to be 2040 nM. The Efficacy in assay [2] came out at 100%.

Turning to `Cc1cccc(C2CC(=O)CC(=O)C2)c1C`, in assay [1], the concentration giving a half-maximal response (EC50) turned out to be 2390 nM. Moreover, the Efficacy in assay [2] worked out at 100%.

`O=C1CC(=O)CC(c2cc(Cl)cc(-c3ccccc3)c2)C1`: the half-maximal effective concentration (EC50) in assay [1] worked out at 1100 nM. Moreover, the Efficacy in assay [2] is 100%.

With `O=C1CC(=O)CC(c2ccc(F)cc2F)C1`, in assay [1], the concentration for a half-maximal effect (EC50) was over 32000 nM. The Efficacy in assay [2] was found to be 100%.

For the molecule `O=C1CC(=O)CC(c2ccccc2Cl)C1`, the 50% effective concentration (EC50) in assay [1] is over 32000 nM. Besides, in assay [2], the Efficacy is 100%.

In the case of `CC(C)(C)c1ccc(C2CC(=O)CC(=O)C2)cc1`, in assay [1], the EC50 was 9930 nM. In addition, in assay [2], the Efficacy amounted to 100%.

Regarding `O=C1CC(=O)CC(c2ccc(OCCOc3ccccc3)cc2)C1`, the concentration for a half-maximal effect (EC50) in assay [1] amounted to 1560 nM. Also, in assay [2], the Efficacy worked out at 100%.

As for `O=C1CC(=O)CC(c2c(Cl)cccc2Cl)C1`, the EC50 in assay [1] amounted to 24300 nM. Also, in assay [2], the Efficacy amounted to 100%.

In the case of `O=C1CC(=O)CC(c2ccc(C(F)(F)F)cc2C(F)(F)F)C1`, the EC50 in assay [1] is 2560 nM. In addition, in assay [2], the Efficacy was determined as 100%.

Take `O=C1CC(=O)CC(c2cc(F)cc(F)c2)C1`: in assay [1], the EC50 was found to be 8200 nM. In assay [2], the Efficacy came to 100%.

Take `CC(C)c1ccc(C2CC(=O)CC(=O)C2)cc1`: the EC50 in assay [1] worked out at 4090 nM. Besides, the Efficacy in assay [2] was 100%.

On to `O=C1CC(=O)CC(c2cccc(-c3ccccc3)c2)C1`, for which the EC50 in assay [1] is 1230 nM. Further, the Efficacy in assay [2] amounted to 100%.

With `CCc1ccc(C2CC(=O)CC(=O)C2)cc1`, the concentration giving a half-maximal response (EC50) in assay [1] was 2220 nM. In addition, in assay [2], the Efficacy worked out at 100%.

As for `CCCCc1ccc(C2CC(=O)CC(=O)C2)cc1`, the concentration for a half-maximal effect (EC50) in assay [1] is 2710 nM. For the same molecule, the Efficacy in assay [2] was found to be 100%.

Take `Cc1ccccc1C1CC(=O)CC(=O)C1`: the EC50 in assay [1] worked out at 3390 nM. In addition, in assay [2], the Efficacy was found to be 100%.

For `O=C1CC(=O)CC(Cc2ccccc2)C1`, the EC50 in assay [1] was found to be 1820 nM. Besides, the Efficacy in assay [2] came to 100%.

For the molecule `O=C1CC(=O)CC(COc2cc(C(F)(F)F)cc(C(F)(F)F)c2)C1`, in assay [1], the EC50 came to 700 nM. Further, the Efficacy in assay [2] came out at 100%.

As to `O=C1CC(=O)CC(c2cccc(Cl)c2)C1`, in assay [1], the EC50 was 6520 nM. The Efficacy in assay [2] was found to be 100%.

In the case of `O=C1CC(=O)CC(c2ccccc2Br)C1`, the EC50 in assay [1] is over 32000 nM. The Efficacy in assay [2] amounted to 100%.

For `O=C1CC(=O)CC(c2c(F)cccc2F)C1`, the EC50 in assay [1] is over 32000 nM. The Efficacy in assay [2] came to 100%.

For the molecule `O=C1CC(=O)CC(c2ccccc2C(F)(F)F)C1`, the EC50 in assay [1] was found to be 3200 nM. Moreover, the Efficacy in assay [2] is 100%.

With `O=C1CC(=O)CC(c2cccc(Oc3ccc(Cl)cc3)c2)C1`, the EC50 in assay [1] is 2180 nM. Besides, in assay [2], the Efficacy is 100%.

Consider `CC1(COc2cc(C(F)(F)F)cc(C(F)(F)F)c2)CC(=O)CC(=O)C1`, for which the concentration for a half-maximal effect (EC50) in assay [1] was determined as 700 nM. Moreover, in assay [2], the Efficacy turned out to be 100%.

Turning to `O=C1CC(=O)CC(c2ccc(OCc3ccccc3)cc2)C1`, the concentration giving a half-maximal response (EC50) in assay [1] is over 32000 nM. In assay [2], the Efficacy came out at 100%.

As to `CC(C)(C)OC(=O)N1CCN(c2ccc(C3CC(=O)CC(=O)C3)cc2)CC1`, the concentration for a half-maximal effect (EC50) in assay [1] turned out to be 8290 nM. Besides, the Efficacy in assay [2] stood at 100%.

With `O=C1CC(=O)CC(c2cccc(-c3cc(C(F)(F)F)cc(C(F)(F)F)c3)c2)C1`, in assay [1], the EC50 stood at 2150 nM. The Efficacy in assay [2] was determined as 100%.

`O=C1CC(=O)CC(c2cccc(-c3ccc(Cl)cc3)c2)C1`: the EC50 in assay [1] came to 3510 nM. The Efficacy in assay [2] is 100%.

For the molecule `O=C1CC(=O)CC(c2ccccc2F)C1`, in assay [1], the EC50 was over 32000 nM. The Efficacy in assay [2] was 100%.

As for `O=C1CC(=O)CC([C@@H]2C[C@H]2c2ccccc2)C1`, the EC50 in assay [1] was 2650 nM. For the same molecule, the Efficacy in assay [2] is 100%.

As to `CC(C)c1cccc(C2CC(=O)CC(=O)C2)c1`, the EC50 in assay [1] was determined as 1580 nM. In assay [2], the Efficacy amounted to 100%.

With `CCc1ccccc1C1CC(=O)CC(=O)C1`, the EC50 in assay [1] amounted to 3160 nM. Moreover, the Efficacy in assay [2] turned out to be 100%.

Consider `CCOc1cccc(C2CC(=O)CC(=O)C2)c1OCC`, for which the 50% effective concentration (EC50) in assay [1] came out at 3990 nM. Further, the Efficacy in assay [2] worked out at 100%.

As to `O=C1CC(=O)CC(c2cc(-c3ccccc3)cc(-c3ccccc3)c2)C1`, the half-maximal effective concentration (EC50) in assay [1] is 2530 nM. Also, the Efficacy in assay [2] amounted to 100%.

As to `CC1(COc2ccccc2)CC(=O)CC(=O)C1`, the EC50 in assay [1] amounted to 6280 nM. Further, in assay [2], the Efficacy was found to be 100%.

`O=C1CC(=O)CC(CC(c2ccccc2)c2ccccc2)C1`: the concentration giving a half-maximal response (EC50) in assay [1] is 3430 nM. Also, in assay [2], the Efficacy is 100%.

Regarding `CC(c1ccccc1)C1CC(=O)CC(=O)C1` (racemic), the EC50 in assay [1] is 5850 nM. In addition, in assay [2], the Efficacy came to 100%.

Regarding `Cc1cccc(C)c1C1CC(=O)CC(=O)C1`, the half-maximal effective concentration (EC50) in assay [1] was 2700 nM. The Efficacy in assay [2] turned out to be 100%.

As for `O=C1CC(=O)CC(c2cc(-c3cccc(Cl)c3)cc(C(F)(F)F)c2)C1`, the EC50 in assay [1] was determined as 1560 nM. The Efficacy in assay [2] came to 100%.

As for `O=C1CC(=O)CC(c2ccc3ccccc3c2)C1`, the EC50 in assay [1] was determined as 6210 nM. In assay [2], the Efficacy came to 100%.

Regarding `CC(Oc1cc(Cl)cc(Cl)c1)C1CC(=O)CC(=O)C1` (racemic), in assay [1], the concentration giving a half-maximal response (EC50) was determined as 1410 nM. In addition, the Efficacy in assay [2] came to 100%.
